ChEMBL document CHEMBL4699461, “Enhanced Production and Anticancer Properties of Photoactivated Perylenequinones” (J Nat Prod, 2020)

Key:
SK-MEL-28 [1] = assay: Phototherapeutic index, ratio of EC50 for cytotoxicity against human SK-MEL-28 cells in dark condition to EC50 for phototoxicity against human SK-MEL-28 cells preincubated for 16 hrs followed by irradiated with 100 J/cm2 625 nanometer red light for 60 mins
Procedure, shortened: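 PI for red light, calculated as dark EC₅₀ divided by red-light EC₅₀ in SK-MEL-28 cells. Viability was read 48 h later by alamarBlue fluorescence.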

SK-MEL-28 [2] = assay: Phototoxicity against human SK-MEL-28 cells assessed as reduction in cell viability preincubated for 16 hrs followed by irradiated with 100 J/cm2 625 nanometer red light for 60 mins and measured after 48 hrs by alamar blue assay; format: functional, cell-based; settings: SK-MEL-28, light or radiation study
Procedure, shortened: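 Cells (SK-MEL-28, ~550,000–600,000 cells/mL) were dosed with compound at 1 nM–300 μM in DPBS dilutions, with a 16 h drug-to-light interval at 37 °C. They were irradiated with a 625 nm LED array at 27.8 mW/cm² to 100 J/cm². After 48 h of incubation, alamarBlue was added for 15–16 h and fluorescence was read (ex 530, em 620 nm) to give EC₅₀.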

SK-MEL-28 [3] = assay: Phototherapeutic index, ratio of EC50 for cytotoxicity against human SK-MEL-28 cells in dark condition to EC50 for phototoxicity against human SK-MEL-28 cells preincubated for 16 hrs followed by irradiated with 100 J/cm2 400 to 700 nanometer visible light for 48 mins
SK-MEL-28 [4] = assay: Phototoxicity against human SK-MEL-28 cells assessed as reduction in cell viability preincubated for 16 hrs followed by irradiated with 100 J/cm2 400 to 700 nanometer visible light for 48 mins and measured after 48 hrs by alamar blue assay; settings: SK-MEL-28, light or radiation study
SK-MEL-28 [5] = assay: Cytotoxicity against human SK-MEL-28 cells assessed as reduction in cell viability preincubated for 16 hrs in dark condition subsequently incubated for 48 hrs by alamar blue assay; format: cell-based
Procedure, shortened: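 SK-MEL-28 human melanoma cells, ~550,000–600,000 cells/mL, settled 3 h at 37 °C, 5% CO₂. Compounds were serially diluted in DPBS and tested over 1 nM to 300 μM. Plates were kept dark in the incubator for 16 h, then 48 h more. alamarBlue was then added for 15–16 h, and viability was read by fluorescence (ex 530, em 620 nm) to give EC₅₀.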

COC1=C2c3c4c5c(c(O)cc(OC)c5c5c(OC)cc(O)c(c35)C1=O)C(=O)[C@H](OC)[C@]41C[C@](C)(O)[C@H]2[C@]1(C)O
Ratio EC50 (SK-MEL-28 [1]): >234
EC50 (SK-MEL-28 [2]): 1.28 µM
Ratio EC50 (SK-MEL-28 [3]): >2222
EC50 (SK-MEL-28 [4]): 0.135 µM
EC50 (SK-MEL-28 [5]): > 300 µM

COC1=C2c3c4c5c(c(O)cc(OC)c5c5c(OC)cc(O)c(c35)C1=O)C(=O)[C@H](OC)[C@]41C[C@@](C)(O)[C@H]2[C@]1(C)O
Ratio EC50 (SK-MEL-28 [1]): 219
EC50 (SK-MEL-28 [2]): 0.603 µM
Ratio EC50 (SK-MEL-28 [3]): 767
EC50 (SK-MEL-28 [4]): 0.172 µM
EC50 (SK-MEL-28 [5]): 132 µM

COC1=C2c3c4c5c(c(O)cc(OC)c5c5c(OC)cc(O)c(c35)C1=O)C(=O)C[C@]41C[C@](C)(O)[C@H]2[C@]1(C)O
Ratio EC50 (SK-MEL-28 [1]): 39
EC50 (SK-MEL-28 [2]): 2.55 µM
Ratio EC50 (SK-MEL-28 [3]): 561
EC50 (SK-MEL-28 [4]): 0.176 µM
EC50 (SK-MEL-28 [5]): 98.7 µM

COc1c(O)c2c(=O)cc(OC)c3c4c(OC)cc(=O)c5c(O)c(OC)c6c(c(c1C[C@@](C)(O)[C@@H]6C(C)=O)c23)c54
Ratio EC50 (SK-MEL-28 [1]): 2569
EC50 (SK-MEL-28 [2]): 0.0153 µM
Ratio EC50 (SK-MEL-28 [3]): 3816
EC50 (SK-MEL-28 [4]): 0.0103 µM
EC50 (SK-MEL-28 [5]): 39.3 µM

COc1c(O)c2c(=O)cc(OC)c3c4c(OC)cc(O)c5c(=O)c(OC)c6c(c(c1[C@H](C(C)=O)[C@](C)(O)C6)c23)c54
Ratio EC50 (SK-MEL-28 [1]): 2196
EC50 (SK-MEL-28 [2]): 0.0592 µM
Ratio EC50 (SK-MEL-28 [3]): 2430
EC50 (SK-MEL-28 [4]): 0.0535 µM
EC50 (SK-MEL-28 [5]): 130 µM

COC1=C(C(C)=O)C2=C(C)Cc3c(OC)c(=O)c(O)c4cc(OC)c5c(OC)cc(O)c6c(c2c3c4c56)C1=O
Ratio EC50 (SK-MEL-28 [1]): 2783
EC50 (SK-MEL-28 [2]): 0.0157 µM
Ratio EC50 (SK-MEL-28 [3]): 2973
EC50 (SK-MEL-28 [4]): 0.0147 µM
EC50 (SK-MEL-28 [5]): 43.7 µM
